Assay results pooled from the literature.

`N#Cc1ccc(Nc2nc(N)cc(Oc3c(F)cc(-c4ccc(C#N)cc4)cc3F)n2)cc1` has a clearance of 54.6 mL/min/kg (Sprague-Dawley rat, plasma; intravenous, 1 mg/kg).
With `CC[C@H](C)[C@H](NC(=O)[C@H](Cc1ccccc1)NC(=O)[C@H](CCC(=O)O)NC(=O)[C@H](CCCNC(=N)N)NC(=O)[C@H](C)NC(=O)[C@H](C)NC(=O)[C@H](CCC(N)=O)NC(=O)[C@H](CCC(=O)O)NC(=O)[C@H](CCC(=O)O)NC(=O)[C@H](CC(C)C)NC(=O)[C@H](Cc1ccc(O)cc1)NC(=O)[C@H](CO)NC(=O)[C@H](CO)NC(=O)[C@@H](NC(=O)[C@H](CC(=O)O)NC(=O)[C@H](CO)NC(=O)[C@@H](NC(=O)[C@H](Cc1ccccc1)NC(=O)[C@@H](NC(=O)CNC(=O)[C@H](CCC(=O)O)NC(=O)[C@H](C)NC(=O)CCc1c[nH]cn1)[C@@H](C)O)[C@@H](C)O)C(C)C)C(=O)N[C@@H](C)C(=O)N[C@@H](Cc1c[nH]c2ccccc12)C(=O)N[C@@H](CC(C)C)C(=O)N[C@H](C(=O)N[C@@H](CCCNC(=N)N)C(=O)NCC(=O)N[C@@H](CCCNC(=N)N)C(=O)N[C@@H](CCCCNC(=O)COCCOCCNC(=O)COCCOCCNC(=O)CC[C@H](NC(=O)CCCCCCCCCCCCCCCCC(=O)O)C(=O)O)C(=O)O)C(C)C` the CL/F was 0.145 mL/min/kg (rat, plasma; subcutaneous, 20 nmol/kg).
The CL/F of `COc1ccc(C(C)=O)c(O)c1` is reported as 44.2 mL/min/kg (male Sprague-Dawley rat, plasma; oral, 100 mg/kg).
The clearance of `CCCC[C@@H]1NC(=O)[C@H](Cc2ccc(O)cc2)NC(=O)[C@@H]2CCCN2C(=O)[C@H](CC(=O)O)NC(=O)[C@H](C)NC(=O)[C@H](Cc2ccccc2)NC(=O)[C@@H]2CSCCC(=O)N3CN(CN(C3)C(=O)CCSC[C@@H](C(=O)N[C@@H](C)C(N)=O)NC1=O)C(=O)CCSC[C@H](NC(C)=O)C(=O)N[C@@H](CC(C)(C)C)C(=O)N1CCC[C@H]1C(=O)N[C@@H](CCC(=O)O)C(=O)N[C@H](CCCCNC(=O)CCc1cn(CCOCCOCCOCCOCCOCCOCCOCCOCCOCCOCCNC(=O)c3cc(C(=O)NCCOCCOCCOCCOCCOCCOCCOCCOCCOCCOCCn4cc(CCC(=O)NCCCC[C@H]5NC(=O)[C@H](CCC(=O)O)NC(=O)[C@@H]6CCCN6C(=O)[C@H](CC(C)(C)C)NC(=O)[C@@H](NC(C)=O)CSCCC(=O)N6CN7CN(C6)C(=O)CCSC[C@H](NC(=O)[C@H](Cc6ccc(O)cc6)NC(=O)[C@@H]6CCCN6C5=O)C(=O)N[C@@H](Cc5ccccc5)C(=O)N[C@@H](C)C(=O)N[C@@H](CC(=O)O)C(=O)N5CCC[C@H]5C(=O)N[C@@H](Cc5ccc(O)cc5)C(=O)N[C@@H](CCCC)C(=O)N[C@H](C(=O)N[C@@H](C)C(N)=O)CSCCC7=O)nn4)cc(C(=O)NCCOCCOCCOCCOCCOCCOCCOCCOCCOCCOCCn4cc(CCC(=O)N[C@H]5CSCCC(=O)N6CN7CN(C6)C(=O)CCSC[C@H](NC(=O)[C@@H](CC(=O)O)NC(=O)[C@H](Cc6cccc8ccccc68)NC(=O)[C@@H]6CCCN6C5=O)C(=O)N[C@@H](CCSC)C(=O)N[C@@H](CCCCNC(=N)N)C(=O)N[C@@H](CC(=O)O)C(=O)N[C@@H](Cc5c[nH]c6ccccc56)C(=O)N[C@@H](CO)C(=O)N[C@@H]([C@@H](C)O)C(=O)N5CCC[C@H]5C(=O)N5C[C@H](O)C[C@H]5C(=O)N[C@@H](Cc5c[nH]c6ccccc56)C(=O)N[C@H](C(N)=O)CSCCC7=O)nn4)c3)nn1)C(=O)N1CCC[C@H]1C(=O)N[C@@H](Cc1ccc(O)cc1)C(=O)N2` is reported as 9.2 mL/min/kg (rat, plasma; intravenous, 2 mg/kg).
`COc1ccc2c(Cc3ccccc3F)c3n(c(=O)c2c1OC)CCc1cc2c(cc1-3)OCO2` has a clearance of 3.67 mL/min/kg (rat, plasma; intravenous, 5 mg/kg).
For `Oc1c(Br)cc(Cl)c2cccnc12`, the clearance was 27.8 mL/min/kg (Sprague-Dawley rat, plasma; intravenous, 2 mg/kg).
The clearance of `Cc1c(-c2ccccc2)cccc1N1C(=O)c2cc(CN[C@H](C(=O)O)C(C)O)c(OCc3cccc(C#N)c3)cc2C1=O` (stereo partly shown) is reported as 5.66 mL/min/kg (Sprague-Dawley rat, plasma; intravenous, 5 mg/kg).
The clearance of `O=C(Nc1cc(F)c(F)c(F)c1)c1ccc(F)c(S(=O)(=O)NCc2cccc(B(O)O)c2)c1` is reported as 137 mL/min/kg (male Sprague-Dawley rat, plasma; intravenous, 2 mg/kg).
The clearance of `COc1ccc2c(=O)n(C)c(-c3ccccc3)nc2c1` is reported as 39 mL/min/kg (male Sprague-Dawley rat, plasma; intravenous, 2 mg/kg).
The clearance of `C=CC(=O)Nc1cc(Nc2nccc(Nc3cc(Cl)c(F)cc3C(C)(C)O)n2)c(OC)cc1N1CC[C@@H](N(C)C)C1` is reported as 30.8 mL/min/kg (Wistar rat, plasma; intravenous, 3 mg/kg).
`CCc1nc(C(N)=O)c(Nc2ccc(N3CCC(N4CCN(C)CC4)CC3)c(OC)c2)nc1NC1CCOCC1` has a CL/F of 0.9 L/h (rat, plasma; oral, 10 mg/kg).
With `COCCOC(=O)C1=C(C)NC(C)=C(C(=O)OC(C)C)C1c1cccc([N+](=O)[O-])c1` (stereo not shown) the clearance was 0.025 mL/min/kg (male Sprague-Dawley rat, plasma; intravenous, 3 mg/kg).
`Oc1c(-n2ccnn2)cnn1-c1cc(N2CCOCC2)ncn1` has a clearance of 18.3 mL/min/kg (male rat, blood; intravenous, 5 mg/kg).
